Experimental data: ChEMBL document CHEMBL4145581, “Piperidine Alkaloids with Diverse Skeletons from Anacyclus pyrethrum” (J Nat Prod, 2018)

Target: T1, Menin (Homo sapiens) (UniProt O00255)
T1 sequence (whole entry): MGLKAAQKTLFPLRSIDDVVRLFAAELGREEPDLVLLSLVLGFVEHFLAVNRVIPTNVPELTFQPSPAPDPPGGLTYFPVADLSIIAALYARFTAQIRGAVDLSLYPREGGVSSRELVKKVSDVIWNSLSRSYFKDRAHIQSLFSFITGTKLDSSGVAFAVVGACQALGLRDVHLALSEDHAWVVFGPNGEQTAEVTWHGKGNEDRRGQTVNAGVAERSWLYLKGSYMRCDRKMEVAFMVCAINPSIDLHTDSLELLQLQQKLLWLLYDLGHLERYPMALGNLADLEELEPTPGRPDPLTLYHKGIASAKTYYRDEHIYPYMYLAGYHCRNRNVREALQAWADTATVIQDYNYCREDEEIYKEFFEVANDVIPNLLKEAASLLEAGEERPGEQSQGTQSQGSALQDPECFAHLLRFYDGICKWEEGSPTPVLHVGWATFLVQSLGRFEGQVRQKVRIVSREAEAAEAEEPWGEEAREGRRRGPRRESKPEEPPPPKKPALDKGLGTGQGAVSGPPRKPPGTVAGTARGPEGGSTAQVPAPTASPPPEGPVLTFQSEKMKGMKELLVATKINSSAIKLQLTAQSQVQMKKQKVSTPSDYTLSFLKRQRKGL
Assay: Inhibition of FITC-labelled MLL1 binding to menin (unknown origin) at 20 uM after 120 mins by fluorescence polarization method relative to control
Procedure, shortened: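 Menin–MLL1 protein–protein interaction inhibition assay with fluorescence polarization read-out on a plate reader. MI-2-2 served as the positive control.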

Structure (SMILES) | inhibition [%]
CC(=O)NC(C)(C)[C@H]1C(=O)C2=CC(C)(C)NC(C)=C2C(=O)[C@@H]1C | < 50
CC(=O)NC(C)(C)CC1=C[C@@]2(C)C(=O)C(C)(C)NC(C)=C2C1=O | < 50
CC1(C)CC(C2OC2(C)C)=CC(=O)N1 (stereo not drawn) | < 50
CC1=C2NC(C)(C)CC2=NC(C)(C)C1=O | < 50
CC(=O)NC(C)(C)C[C@@]1(O)C(=O)C2=C(C)NC(C)(C)C(=O)C2(C)[C@H]1O (stereo partly drawn) | < 50
CC1=CC(C)(C)NC1=O | < 50
CC1=C2C3=C(C)C(=O)C(C)(C)N=C3C[C@@]2(C)CC(C)(C)N1 | < 50
CC1=CC(=O)NC(C)(C)C1 | < 50
CC(=O)NC(C)(C)C1C=C2CC(C)(C)NC(C)=C2C(=O)C1C (stereo not drawn) | < 50
CC1=C2C(=O)C3=CC(C)(C)N=C4CC(C)(C)C[C@@]2(CC(C)(C)N1)[C@]34O | < 50
CC1(C)CC2=NC(C)(C)C3=NC(C)(C)CC3(O)C2=N1 (stereo not drawn) | < 50
CC1(C)CC2=NC(C)(C)C(=O)C(C(C)(C)O)=C2N1 | < 50
CC(=O)NC(C)(C)[C@H]1C(=O)C2=CC(C)(C)NC(C)=C2C(=O)[C@@H]1C=C(C)C | < 50
